14 compounds from ChEMBL document CHEMBL2424547, “Synthesis and biological analysis of benzazol-2-yl piperazine sulfonamides as 11β-hydroxysteroid dehydrogenase 1 inhibitors” (Bioorg Med Chem Lett, 2013) can be followed below.

Activity calls are given as the source filed them. The rule behind the calls is not given here.

One assay has as its target T1, 11-beta-hydroxysteroid dehydrogenase 1 (Homo sapiens, UniProt P28845). In words: Inhibition of human 11beta-HSD1 expressed in HEK293 cells assessed as [1,2-3H]-cortisone reduction […] measured as residual activity at 20 uM after 10 mins relative to control in presence of NADPH.
Conditions: not given
The assay is classed as cell-based. In a few lines: (§1)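 Cell-free 11β-HSD1 activity assay. Compounds were first screened at a single 20 µM concentration, and IC50 values were then determined for selected compounds. Values are mean ± SD from at least three independent experiments.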
Target sequence in this assay (P28845 whole entry, looked up): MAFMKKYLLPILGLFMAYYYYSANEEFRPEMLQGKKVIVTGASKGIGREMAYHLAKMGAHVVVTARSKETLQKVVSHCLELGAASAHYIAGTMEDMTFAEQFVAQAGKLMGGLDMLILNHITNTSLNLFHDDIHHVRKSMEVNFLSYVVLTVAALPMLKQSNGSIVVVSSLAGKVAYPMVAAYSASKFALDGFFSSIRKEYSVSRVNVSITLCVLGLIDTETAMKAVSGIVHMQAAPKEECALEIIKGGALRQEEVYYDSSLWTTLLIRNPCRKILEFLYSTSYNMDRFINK
Take `Cn1c(N2CCN(S(=O)(=O)c3cccc(C(=O)O)c3)CC2)nc2ccccc21`: the Activity stood at 75%.
Still for that read-out and setting: under `Cn1c(N2CCN(S(=O)(=O)c3ccc(C(=O)O)cc3)CC2)nc2ccccc21` stands 90%; under `Cn1c(N2CCN(S(=O)(=O)c3cccc(C(=O)NO)c3)CC2)nc2ccccc21`, 60%; under `Cc1ccc(S(=O)(=O)N2CCN(c3nc4ccccc4s3)CC2)cc1`, 89%.
Take `Cc1ccc(C(=O)N2CCN(c3nc4ccccc4[nH]3)CC2)cc1`: the Activity came to 65%.
`Cc1ccc(S(=O)(=O)N2CCN(c3nc4ccccc4[nH]3)CC2)cc1`: the Activity was determined as 50%.
On to `Cn1c(N2CCN(S(=O)(=O)c3ccc(C(=O)NO)cc3)CC2)nc2ccccc21`, for which the Activity turned out to be 90%.

For the next assay, the target named is T1, 11-beta-hydroxysteroid dehydrogenase 1. In words: Inhibition of human 11beta-HSD1 expressed in HEK293 cells assessed as [1,2-3H]-cortisone reduction […] after 10 mins in presence of NADPH. It counts as cell-based. The settings on record: hek293. In a few lines:
as §1
Target sequence in this assay (P28845 whole entry): as the sequence (P28845 whole entry, looked up) above
In the case of `CC(C)(C)c1ccc(S(=O)(=O)N2CCN(c3nc4ccccc4o3)CC2)cc1`, the IC50 result is “ND(Insoluble)”.

Staying with this assay, now noted: read-out: IC50.
Turning to `COc1ccc(S(=O)(=O)N2CCN(c3nc4ccccc4n3C)CC2)cc1`, the IC50 worked out at 4.2 µM.
With `Cc1ccc(S(=O)(=O)N2CCN(c3nc4ccccc4n3C)CC2)cc1`, the IC50 came to 0.7 µM.
As to `Cn1c(N2CCN(S(=O)(=O)c3ccc(C(C)(C)C)cc3)CC2)nc2ccccc21`, the IC50 amounted to 4.8 µM.
As for `COc1ccc(S(=O)(=O)N2CCN(c3nc4ccccc4n3C)CC2)cc1[N+](=O)[O-]`, the IC50 came to 27.2 µM.
Regarding `Cn1c(N2CCN(S(=O)(=O)c3ccccc3)CC2)nc2ccccc21`, the IC50 came to 6.4 µM.
Consider `COc1ccc(S(=O)(=O)N2CCN(c3nc4ccccc4n3C)CC2)cc1OC`, for which the IC50 was 18.5 µM.

The next assay shares this target. In words: Inhibition of human 11beta-HSD1 expressed in HEK293 cells assessed as [1,2-3H]-cortisone reduction […] measured as residual activity after 10 mins relative to control in presence of NADPH. The assay is classed as cell-based.
Conditions: not given
In a few lines:
as §1
Target sequence in this assay (P28845 whole entry, looked up): as above
As for `CC(C)(C)c1ccc(S(=O)(=O)N2CCN(c3nc4ccccc4o3)CC2)cc1`, the Activity came out at 18%.

The target of a further assay is T2, 11-beta-hydroxysteroid dehydrogenase type 2 (Homo sapiens) (UniProt P80365).
T2 sequence (whole entry): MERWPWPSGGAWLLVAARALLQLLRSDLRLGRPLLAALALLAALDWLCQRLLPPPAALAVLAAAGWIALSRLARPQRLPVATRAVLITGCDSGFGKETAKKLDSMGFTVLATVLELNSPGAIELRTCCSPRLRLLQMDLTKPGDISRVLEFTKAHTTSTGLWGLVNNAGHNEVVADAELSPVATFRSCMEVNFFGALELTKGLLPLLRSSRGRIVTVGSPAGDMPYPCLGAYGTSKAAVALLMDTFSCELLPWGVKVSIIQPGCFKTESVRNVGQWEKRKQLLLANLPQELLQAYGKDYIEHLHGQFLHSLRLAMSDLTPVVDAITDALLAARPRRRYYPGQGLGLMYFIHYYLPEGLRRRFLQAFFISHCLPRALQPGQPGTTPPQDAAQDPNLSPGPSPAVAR
In words: Inhibition of human 11beta-HSD2 expressed in HEK293 cells assessed as [1,2,6,7-3H]-cortisol oxidation to [1,2-3H]-cortisone at 20 uM after 10 mins in presence of NAD+. It counts as cell-based.
Conditions: not given
`CC(C)(C)c1ccc(S(=O)(=O)N2CCN(c3nc4ccccc4o3)CC2)cc1`: the inhibition result was “inactive”.
Same read-out and setting: under `Cn1c(N2CCN(S(=O)(=O)c3cccc(C(=O)O)c3)CC2)nc2ccccc21` stands “inactive”; under `Cn1c(N2CCN(S(=O)(=O)c3ccc(C(=O)O)cc3)CC2)nc2ccccc21`, “inactive”; under `COc1ccc(S(=O)(=O)N2CCN(c3nc4ccccc4n3C)CC2)cc1`, “inactive”.
With `Cn1c(N2CCN(S(=O)(=O)c3cccc(C(=O)NO)c3)CC2)nc2ccccc21`, the inhibition result was “inactive”.
`Cc1ccc(S(=O)(=O)N2CCN(c3nc4ccccc4s3)CC2)cc1`: the inhibition result was “inactive”.
The same measure, in the same setting: as for `Cc1ccc(S(=O)(=O)N2CCN(c3nc4ccccc4n3C)CC2)cc1`, the entry is “inactive”.
`Cn1c(N2CCN(S(=O)(=O)c3ccc(C(C)(C)C)cc3)CC2)nc2ccccc21`: the inhibition result is “inactive”.
With `Cc1ccc(C(=O)N2CCN(c3nc4ccccc4[nH]3)CC2)cc1`, the inhibition entry was “inactive”.
With `Cc1ccc(S(=O)(=O)N2CCN(c3nc4ccccc4[nH]3)CC2)cc1`, the inhibition result is “inactive”.
Consider `COc1ccc(S(=O)(=O)N2CCN(c3nc4ccccc4n3C)CC2)cc1[N+](=O)[O-]`, for which the inhibition result was “inactive”.
Regarding `Cn1c(N2CCN(S(=O)(=O)c3ccccc3)CC2)nc2ccccc21`, the inhibition entry is “inactive”.
Take `Cn1c(N2CCN(S(=O)(=O)c3ccc(C(=O)NO)cc3)CC2)nc2ccccc21`: the inhibition result is “inactive”.
Still for that read-out and setting: as for `COc1ccc(S(=O)(=O)N2CCN(c3nc4ccccc4n3C)CC2)cc1OC`, the entry is “inactive”.
